EC50, CC50 and selectivity ratio data for 25 compounds are collected here from ChEMBL document CHEMBL4177671, “Selenium-containing analogues of WC-9 are extremely potent inhibitors of Trypanosoma cruzi proliferation” (Bioorg Med Chem, 2017).

Data set [1] concerns Trypanosoma cruzi. Kind of data set: Antitrypanosomal activity against tdTomato red labeled trypomastigote stage of Trypanosoma cruzi infected in gamma-irradiated African green monkey Vero cells after 3 days by fluorescence assay. The data set is classed as functional. To be noted: light or radiation study, 72 h, read-out: ED50 (the source's name). In a few lines:
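Vero cells, gamma-irradiated at 2,000 Rads, were seeded at 3.4×10^4 per well in RPMI with 10% FBS and incubated overnight at 35 °C, 7% CO2. They were infected with 3.4×10^5 CL-strain tdTomato trypomastigotes per well for 5 h, then washed. Serial dilutions of 1.56–25 μM were run in quadruplicate, with benznidazole at 0.39–6.25 μM. Fluorescence was read at day 3. ED50 was obtained by non-linear regression.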

Data set [2] in a line: Cytotoxicity against African green monkey Vero cells after 3 to 4 days by Alamar Blue dye-based spectrophotometric method. It is filed as cell-based. To be noted: chlorocebus sabaeus, read-out: ED50 (the source's name). In a few lines: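 Vero cell cytotoxicity was measured by Alamar Blue assay following a previously described method.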
The nature of data set [3]: Selectivity index, ratio of ED50 for African green monkey Vero cells to ED50 for Trypanosoma cruzi. To be noted: Vero cells versus Trypanosoma cruzi, read-out: Ratio ED50. The data set is classed as toxicity. The gist of the method: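 Calculated as ED50 for Vero cytotoxicity divided by ED50 for the parasite.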
Data set [4] relates to Toxoplasma gondii. The data set is described as follows: Antiparasitic activity against tachyzoite stage of Toxoplasma gondii expressing red fluorescent protein infected in gamma-irradiated African green monkey Vero cells by fluorescence assay. It is filed as functional. To be noted: light or radiation study, read-out: ED50 (the source's name). The gist of the method: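 Tachyzoites expressing red fluorescent protein, assayed per an earlier method with published modifications. Plates were read with lids on, bottom read, excitation 544 nm and emission 590 nm. Values are the mean of one experiment carried out in triplicate.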

In the case of `N#C[Se]CC1Cc2cc(Oc3ccccc3)ccc2O1` (racemic), the EC50 in data set [1] was determined as 0.083 µM. The CC50 in data set [2] was greater than 125 µM. Further, the selectivity ratio in data set [3] is greater than 1500.
Turning to `N#CSCCOc1ccc(Oc2ccccc2)cc1`, the EC50 in data set [1] stood at 5 µM; in data set [4] it was 4.8 µM. For the same compound, the CC50 in data set [2] stood at 82.6 µM.
Regarding `CCOP(=O)(OCC)C(CNCCOc1ccccc1)P(=O)(OCC)OCC`, the EC50 in data set [1] amounted to 5.38 µM.
For `N#C[Se]CCOc1cccc(Oc2ccc(Cl)cc2)c1`, the EC50 in data set [1] worked out at 0.114 µM. Also, the CC50 in data set [2] is greater than 125 µM. In addition, the selectivity ratio in data set [3] is greater than 1100.
On to `N#C[Se]CC1Cc2ccc(Oc3ccccc3)cc2O1` (racemic), for which the EC50 in data set [1] was 0.12 µM. For the same compound, in data set [2], the CC50 is greater than 125 µM. Moreover, the selectivity ratio in data set [3] was greater than 1040.
For the compound `N#C[Se]CCOc1ccc(Oc2ccc(F)cc2)cc1`, in data set [1], the EC50 stood at 0.271 µM. Also, the CC50 in data set [2] turned out to be 122 µM.
With `NC(=O)OCCOc1ccc(Oc2ccccc2)cc1`, the EC50 in data set [1] was greater than 10 µM.
Consider `N#C[Se]CCOc1ccc(Cl)cc1Cl`, for which, in data set [1], the EC50 was 1.38 µM. In data set [2], the CC50 was greater than 62.5 µM. Moreover, the selectivity ratio in data set [3] is greater than 45.3.
Consider `N#C[Se]CCOc1ccc(Oc2cccc(F)c2)cc1`, for which the EC50 in data set [1] worked out at 0.085 µM. In addition, the CC50 in data set [2] was 153 µM. In addition, the selectivity ratio in data set [3] is 1800.
With `N#CSCC1Cc2cc(Oc3ccccc3)ccc2O1` (stereo not drawn), the EC50 in data set [1] was 5.99 µM; in data set [4] it was greater than 10 µM. Also, the CC50 in data set [2] is greater than 62.5 µM. The selectivity ratio in data set [3] was greater than 10.4.
As for `O=[N+]([O-])c1ccc(Oc2cccc(Br)c2)cc1`, the EC50 in data set [1] is greater than 100 µM.
Still for that read-out and setting: with `N#COCCOc1ccc(Oc2ccccc2)cc1` the figure was greater than 10 µM; with `O=C(Cn1ccnc1[N+](=O)[O-])NCc1ccccc1` [BENZNIDAZOLE], 1.5 µM.
With `N#C[Se]CC1Cc2c(Oc3ccccc3)cccc2O1` (racemic), in data set [1], the EC50 is 0.407 µM. Further, the CC50 in data set [2] was greater than 125 µM. Besides, the selectivity ratio in data set [3] was greater than 307.
Consider `N#C[Se]CCOc1cccc(Oc2cccc(F)c2)c1`, for which the EC50 in data set [1] was 0.075 µM. Besides, the CC50 in data set [2] was greater than 62.5 µM. For the same compound, in data set [3], the selectivity ratio is greater than 833.
On the same counts, the results for `N#C[Se]CCOc1cccc(Oc2ccccc2F)c1` are 0.126 µM, 140 µM and 1110.
For the compound `N#CSCc1cc2cc(Oc3ccccc3)ccc2o1`, the EC50 in data set [1] stood at 5.19 µM.
In the case of `N#C[Se]CCOc1cccc(Oc2ccc(F)cc2)c1`, the EC50 in data set [1] worked out at 0.099 µM. In addition, the CC50 in data set [2] was greater than 125 µM. Moreover, in data set [3], the selectivity ratio is greater than 1260.
On the same counts, the results for `N#C[Se]CCOc1cccc(I)c1` are 5.44 µM, greater than 62.5 µM and greater than 11.5.
In the case of `N#CSCCOc1cccc(Sc2ccccc2)c1`, the values for the EC50 in data set [1] and in data set [4] were greater than 10 µM and 3.58 µM, respectively. In data set [2], the CC50 is greater than 50 µM.
On to `N#CSCCOc1ccc(Sc2ccccc2)cc1`, for which the EC50 in data set [1] is 5.73 µM; in data set [4], 4.58 µM. The CC50 in data set [2] is greater than 62.5 µM. For the same compound, in data set [3], the selectivity ratio is greater than 10.9.
In the same order, the values of `N#C[Se]CCOc1cccc(Oc2ccccc2)c1` are 0.085 µM, 2.87 µM, greater than 150 µM and greater than 1760.
On to `O=P(O)(O)C(CNCCOc1ccccc1)P(=O)(O)O`, for which the EC50 in data set [1] was 5.69 µM.
Consider `N#C[Se]CCOc1ccc(I)cc1`, for which, in data set [1], the EC50 is greater than 10 µM. In data set [2], the CC50 is greater than 50 µM.
`N#C[Se]CCOc1ccc(Oc2ccccc2)cc1`: the EC50 in data set [1] was found to be 0.109 µM; in data set [4], 3.7 µM. The CC50 in data set [2] is greater than 100 µM. The selectivity ratio in data set [3] is greater than 917.
